Source: ChEMBL document CHEMBL1124018, “Synthesis and pharmacological properties of "soft drug" derivatives related to perhexiline” (J Med Chem, 1988)

Biological target: T1, Adrenergic receptor alpha-1 (Rattus norvegicus, UniProt P15823+P23944+P43140)
T1 sequence (P15823 whole entry): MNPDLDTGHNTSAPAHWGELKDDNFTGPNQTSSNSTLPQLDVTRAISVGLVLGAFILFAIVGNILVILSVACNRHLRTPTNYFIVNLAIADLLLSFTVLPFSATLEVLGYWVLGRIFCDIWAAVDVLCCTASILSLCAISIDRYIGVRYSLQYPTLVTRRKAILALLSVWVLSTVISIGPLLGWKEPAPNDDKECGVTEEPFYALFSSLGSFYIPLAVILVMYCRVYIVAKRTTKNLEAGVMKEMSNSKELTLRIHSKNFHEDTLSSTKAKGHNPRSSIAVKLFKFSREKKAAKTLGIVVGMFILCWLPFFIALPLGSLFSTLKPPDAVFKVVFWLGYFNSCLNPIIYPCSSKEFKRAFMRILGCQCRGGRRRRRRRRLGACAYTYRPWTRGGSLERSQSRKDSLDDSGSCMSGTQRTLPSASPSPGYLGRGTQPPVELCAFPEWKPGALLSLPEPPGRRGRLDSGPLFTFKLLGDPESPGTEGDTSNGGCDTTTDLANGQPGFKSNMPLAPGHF
T1 sequence (P23944 whole entry): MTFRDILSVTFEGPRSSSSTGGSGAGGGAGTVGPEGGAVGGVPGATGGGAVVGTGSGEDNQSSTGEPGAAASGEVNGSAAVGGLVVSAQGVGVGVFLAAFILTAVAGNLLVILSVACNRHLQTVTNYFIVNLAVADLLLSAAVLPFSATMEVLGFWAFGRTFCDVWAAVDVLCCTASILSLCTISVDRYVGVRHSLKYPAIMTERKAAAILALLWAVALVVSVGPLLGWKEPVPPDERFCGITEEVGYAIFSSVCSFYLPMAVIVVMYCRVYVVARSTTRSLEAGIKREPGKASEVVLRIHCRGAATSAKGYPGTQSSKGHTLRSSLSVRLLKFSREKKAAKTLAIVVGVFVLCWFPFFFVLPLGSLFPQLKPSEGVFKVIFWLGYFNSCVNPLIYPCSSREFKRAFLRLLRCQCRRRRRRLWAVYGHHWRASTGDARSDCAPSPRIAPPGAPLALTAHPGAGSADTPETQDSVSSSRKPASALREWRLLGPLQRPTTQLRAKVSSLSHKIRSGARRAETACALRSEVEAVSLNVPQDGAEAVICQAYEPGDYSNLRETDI
T1 sequence (P43140 whole entry): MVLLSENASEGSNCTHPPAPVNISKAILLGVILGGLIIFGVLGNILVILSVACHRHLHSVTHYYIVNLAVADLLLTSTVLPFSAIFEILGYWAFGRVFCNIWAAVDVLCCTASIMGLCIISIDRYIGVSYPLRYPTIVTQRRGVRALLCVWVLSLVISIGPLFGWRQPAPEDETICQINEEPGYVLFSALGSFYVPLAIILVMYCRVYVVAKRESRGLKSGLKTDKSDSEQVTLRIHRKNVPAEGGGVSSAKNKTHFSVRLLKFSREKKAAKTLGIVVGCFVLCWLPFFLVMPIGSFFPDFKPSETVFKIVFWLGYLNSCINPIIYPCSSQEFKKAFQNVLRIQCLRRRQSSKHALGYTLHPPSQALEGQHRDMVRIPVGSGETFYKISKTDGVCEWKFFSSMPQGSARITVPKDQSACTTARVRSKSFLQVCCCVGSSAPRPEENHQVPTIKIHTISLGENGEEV
Experiment: Alpha adrenergic receptor activity in rat aorta
Format: tissue-based
In short: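 Rat aortic strips held at 2 g resting tension, stabilized about 1 h. Propranolol 10^-6 M for 30 min to block β-receptors. Isometric contraction recorded. Tissues primed with an agonist level giving 70-80% of maximal response, then washed every 15 min for 60 min. Two cumulative norepinephrine curves (10^-10–10^-7 M), with ascorbic acid 1.13 × 10^-5 M present, run before and after 30 min antagonist preincubation. One antagonist concentration per preparation. Reported as pA2.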

| pA2 | SMILES |
| --- | --- |
| 6.5 | COc1ccc(CCN(C)CC(=O)NC(c2ccccc2)C2CCCCC2)cc1OC.O=C(O)C(=O)O (stereo not drawn) |
| 6.15 | CN(CC(=O)NC(c1ccccc1)C1CCCCC1)CC1COc2ccccc2O1.O=C(O)C(=O)O (stereo not drawn) |
| 5.2 | O=C(NCc1ncc[nH]1)C(c1ccccc1)C1CCCCC1.O=C(O)C(=O)O (stereo not drawn) |
| 4.2 | O=C(CCc1ncc[nH]1)NC(c1ccccc1)C1CCCCC1.O=C(O)C(=O)O (stereo not drawn) |
| 5.8 | O=C(CC1=NCCN1)NC(c1ccccc1)C1CCCCC1.O=C(O)C(=O)O (stereo not drawn) |
| 5.7 | O=C(NCCC1=NCCN1)C(c1ccccc1)C1CCCCC1.O=C(O)C(=O)O (stereo not drawn) |
| 4.5 | O=C(NCCN1CCOCC1)C(c1ccccc1)C1CCCCC1.O=C(O)C(=O)O (stereo not drawn) |
| 5.9 | O=C(Cc1ncc[nH]1)NC(c1ccccc1)C1CCCCC1.O=C(O)C(=O)O (stereo not drawn) |
| 6 | O=C(NCCN1CCCCC1)C(c1ccccc1)C1CCCCC1.O=C(O)C(=O)O (stereo not drawn) |
| 5.4 | O=C(NCCc1ncc[nH]1)C(c1ccccc1)C1CCCCC1.O=C(O)C(=O)O (stereo not drawn) |
| 5.4 | O=C(CCC1=NCCN1)NC(c1ccccc1)C1CCCCC1.O=C(O)C(=O)O (stereo not drawn) |
| 5.5 | Cl.O=C(NC1CCCCN1)C(c1ccccc1)C1CCCCC1 (stereo not drawn) |
| 5.4 | CCN(CC)CCNC(=O)C(c1ccccc1)C1CCCCC1.Cl (stereo not drawn) |
| 6.1 | Cl.O=C(NCC1=NCCN1)C(c1ccccc1)C1CCCCC1 (stereo not drawn) |
| 4.5 | NCC(=O)NC(c1ccccc1)C1CCCCC1.O=C(O)/C=C\C(=O)O (stereo not drawn) |
| 4.1 | O=C(NCc1c[nH]cn1)C(c1ccccc1)C1CCCCC1.O=C(O)/C=C\C(=O)O (stereo not drawn) |
| 6.7 | CN(CC(=O)NC(c1ccccc1)C1CCCCC1)C1CCCCC1.O=C(O)/C=C\C(=O)O (stereo not drawn) |
| 5.3 | CN(C(=O)CNC1CCCCC1)C(c1ccccc1)C1CCCCC1.O=C(O)/C=C\C(=O)O (stereo not drawn) |
| 6 | O=C(CNCC1COc2ccccc2O1)NC(c1ccccc1)C1CCCCC1.O=C(O)/C=C\C(=O)O (stereo not drawn) |
| 5.3 | O=C(Cc1c[nH]cn1)NC(c1ccccc1)C1CCCCC1.O=C(O)/C=C\C(=O)O (stereo not drawn) |
| 6 | COc1ccccc1N1CCN(CCC(=O)NC(c2ccccc2)C2CCCCC2)CC1.O=C(O)/C=C\C(=O)O (stereo not drawn) |
| 4.5 | CN(CC(=O)N(C)C(c1ccccc1)C1CCCCC1)C1CCCCC1.O=C(O)/C=C\C(=O)O (stereo not drawn) |
| 6.6 | O=C(NCCNC1CCCCC1)C(c1ccccc1)C1CCCCC1 (stereo not drawn) |
| 6.5 | O=C(CNC1CCCCC1)NC(c1ccccc1)C1CCCCC1 (stereo not drawn) |
| 6 | CCN(CC)CC(=O)NC(c1ccccc1)C1CCCCC1 (stereo not drawn) |
| 5.8 | O=C(CCCNC1CCCCC1)NC(c1ccccc1)C1CCCCC1 (stereo not drawn) |
| 6.1 | O=C(CCNC1CCCCC1)NC(c1ccccc1)C1CCCCC1 (stereo not drawn) |
| 6.7 | C1CCC(C(CC2CCCCN2)C2CCCCC2)CC1 (stereo not drawn) [PERHEXILINE] |
